In ChEMBL document CHEMBL1914327, “Unichiral 2-(2'-pyrrolidinyl)-1,4-benzodioxanes: the 2R,2'S diastereomer of the N-methyl-7-hydroxy analogue is a potent α4β2- and α6β2-nicotinic acetylcholine receptor partial agonist” (J Med Chem, 2011):
pEC50, pKd, pKi: −log10 of the molar value. Active and inactive are the calls of the source. The calls are words filed in the database; no cut-off is given here.

Tests used:
[1] = molecular target: T1, Neuronal acetylcholine receptor; alpha4/beta2 (Rattus norvegicus, UniProt P09483+P12390); assay: Displacement of [3H]epibatidine from alpha4beta2 nAChR in Sprague-Dawley rat cerebral cortex by beta counting; type: tissue-based
Summary of the method: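 Sprague-Dawley rat cortical membranes in Tris buffer pH 7 with protease inhibitors. Membranes first blocked with 1 μM α-bungarotoxin. Compound (10 pM to 10 mM) preincubated 30 min at rt, then 0.1 nM [3H]epibatidine (final) added overnight at 4 °C. Nonspecific binding defined with 100 nM unlabeled epibatidine. Filtered and beta counted. Ki from three independent experiments fitted by LIGAND.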

[2] = molecular target: Neuronal acetylcholine receptor subunit alpha-7 (Rattus norvegicus, UniProt Q05941); assay: Displacement of [125I]alpha-bungarotoxin from alpha7 nAChR in Sprague-Dawley rat cerebral cortex […]; type: tissue-based
[3] = molecular target: Neuronal acetylcholine receptor; alpha3/beta4 (Homo sapiens, UniProt P30926+P32297); assay: Displacement of [3H]epibatidine from human alpha3beta4 nAChR expressed in human HEK293 cells by scintillation counting; type: cell-based
Summary of the method: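 Membranes from HEK293 cells transiently transfected with α3 and β4 cDNAs (harvested at 48 h). Compound was preincubated for 5 min, then 0.25 nM [3H]epibatidine was added overnight at 4 °C in Tris buffer (pH 7) with BSA and no Tween. Nonspecific binding used 100 nM epibatidine. Ki was fitted from three experiments in triplicate.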

HEK293 = assay: Selectivity ratio of Ki for human alpha3beta4 nAChR expressed in human HEK293 cells to Ki for alpha4beta2 nAChR in rat cerebral cortex; type: cell-based
[4] = molecular target: Neuronal acetylcholine receptor; alpha3/beta4 (Rattus norvegicus, UniProt P04757+P12392); assay: Partial agonist activity at rat alpha3beta4 nAChR assessed as [3H]noradrenaline release from rat […] by beta counting; type: functional
Rattus norvegicus = species: Rattus norvegicus; assay: Selectivity ratio of Ki for alpha7 nAChR in Sprague-Dawley rat cerebral cortex to Ki for alpha4beta2 nAChR in Sprague-Dawley rat cerebral cortex; type: tissue-based
Summary of the method: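 Sprague-Dawley rat cortical membranes, with compound (10 pM–10 mM) preincubated 30 min at rt. α4β2 assay: membranes pretreated with 1 μM α-bungarotoxin, then 0.1 nM [3H]epibatidine overnight at 4 °C. α7 assay: 1 nM [125I]α-bungarotoxin overnight at rt. Ki values were from LIGAND fits of three experiments, and the ratio was taken from these Ki values.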

[5] = molecular target: T1, Neuronal acetylcholine receptor; alpha4/beta2; assay: Partial agonist activity at Nicotinic acetylcholine alpha4beta2 receptor in rat striatum assessed as [3H]dopamine release by beta counting; type: functional, tissue-based
Summary of the method: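 Rat striatal slices (150 μm) were preloaded for 30 min with 100 nM [3H]DA in Krebs buffer containing 10 μM pargyline, then washed with pargyline plus 0.5 μM nomifensine. Slices were exposed to agonist for 5 min at 37 °C.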

[6] = molecular target: T2, Neuronal acetylcholine receptor; alpha4/beta2 (Rattus norvegicus) (UniProt P09483+P12390); assay: Partial agonist activity at Nicotinic acetylcholine alpha4beta2 receptor in rat striatum assessed as [3H]dopamine release by beta counting relative to nicotine; type: functional, tissue-based
Summary of the method: (§1)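 Rat striatal slices (150 μm) were preloaded for 30 min with 100 nM [3H]DA in Krebs buffer containing 10 μM pargyline, then washed with pargyline plus 0.5 μM nomifensine. Slices were exposed to agonist for 5 min at 37 °C. […] EC50/Emax came from nonlinear regression; six replicates, ≥3 experiments.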

[7] = molecular target: T3, Neuronal acetylcholine receptor subunit alpha-6/beta-3 (Rattus norvegicus) (UniProt P12391+P43143); assay: Partial agonist activity at alpha6beta2 nAChR in rat striatum assessed as decrease in [3H]dopamine release by beta counting in the presence of antagonist alphaconotoxin MII; type: functional, tissue-based
[8] = molecular target: T1, Neuronal acetylcholine receptor; alpha4/beta2; assay: Agonist activity at rat alpha4beta2 nAChR assessed as [3H]dopamine release by beta counting; type: functional; summary of the method: as §1
[9] = molecular target: T3, Neuronal acetylcholine receptor subunit alpha-6/beta-3 (Rattus norvegicus); assay: Agonist activity at rat alpha6beta2 nAChR assessed as [3H]dopamine release from rat striatum by beta counting relative to 10 uM nicotine; type: functional
[10] = molecular target: T2, Neuronal acetylcholine receptor; alpha4/beta2 (Rattus norvegicus); assay: Agonist activity at rat alpha4beta2 nAChR assessed as [3H]dopamine release from rat striatum by beta counting relative to 10 uM nicotine; type: functional; summary of the method: as §1

Neuronal acetylcholine receptor subunit alpha-7, sequence (Q05941 whole entry): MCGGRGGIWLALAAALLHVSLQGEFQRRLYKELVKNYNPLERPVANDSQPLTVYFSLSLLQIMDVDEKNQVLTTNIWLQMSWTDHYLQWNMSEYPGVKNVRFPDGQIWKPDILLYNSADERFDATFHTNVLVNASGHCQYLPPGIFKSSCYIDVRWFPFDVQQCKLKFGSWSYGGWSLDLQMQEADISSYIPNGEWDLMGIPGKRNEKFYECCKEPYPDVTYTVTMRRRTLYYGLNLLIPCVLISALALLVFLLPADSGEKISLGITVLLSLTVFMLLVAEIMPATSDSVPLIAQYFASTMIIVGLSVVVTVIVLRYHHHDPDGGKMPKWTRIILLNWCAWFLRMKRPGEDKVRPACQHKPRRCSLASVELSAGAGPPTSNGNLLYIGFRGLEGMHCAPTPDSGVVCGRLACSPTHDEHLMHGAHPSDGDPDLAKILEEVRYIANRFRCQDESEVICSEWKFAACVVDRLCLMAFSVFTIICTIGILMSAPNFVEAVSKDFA
T1 sequence (P09483 whole entry): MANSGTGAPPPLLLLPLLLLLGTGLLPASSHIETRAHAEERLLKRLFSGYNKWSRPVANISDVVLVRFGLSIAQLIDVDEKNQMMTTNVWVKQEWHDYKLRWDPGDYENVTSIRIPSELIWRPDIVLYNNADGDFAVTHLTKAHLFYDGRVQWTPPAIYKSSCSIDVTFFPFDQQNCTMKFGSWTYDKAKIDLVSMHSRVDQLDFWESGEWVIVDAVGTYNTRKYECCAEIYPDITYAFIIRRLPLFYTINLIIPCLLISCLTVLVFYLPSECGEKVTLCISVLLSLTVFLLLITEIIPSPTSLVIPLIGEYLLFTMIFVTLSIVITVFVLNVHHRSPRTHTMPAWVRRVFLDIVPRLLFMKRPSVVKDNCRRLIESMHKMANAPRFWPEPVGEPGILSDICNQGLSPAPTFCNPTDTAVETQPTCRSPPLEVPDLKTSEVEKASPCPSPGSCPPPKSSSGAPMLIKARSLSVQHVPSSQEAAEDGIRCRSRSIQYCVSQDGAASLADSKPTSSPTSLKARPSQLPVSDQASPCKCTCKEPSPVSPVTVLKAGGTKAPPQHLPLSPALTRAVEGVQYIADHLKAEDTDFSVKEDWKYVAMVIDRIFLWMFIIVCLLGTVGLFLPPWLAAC
T1 sequence (P12390 whole entry): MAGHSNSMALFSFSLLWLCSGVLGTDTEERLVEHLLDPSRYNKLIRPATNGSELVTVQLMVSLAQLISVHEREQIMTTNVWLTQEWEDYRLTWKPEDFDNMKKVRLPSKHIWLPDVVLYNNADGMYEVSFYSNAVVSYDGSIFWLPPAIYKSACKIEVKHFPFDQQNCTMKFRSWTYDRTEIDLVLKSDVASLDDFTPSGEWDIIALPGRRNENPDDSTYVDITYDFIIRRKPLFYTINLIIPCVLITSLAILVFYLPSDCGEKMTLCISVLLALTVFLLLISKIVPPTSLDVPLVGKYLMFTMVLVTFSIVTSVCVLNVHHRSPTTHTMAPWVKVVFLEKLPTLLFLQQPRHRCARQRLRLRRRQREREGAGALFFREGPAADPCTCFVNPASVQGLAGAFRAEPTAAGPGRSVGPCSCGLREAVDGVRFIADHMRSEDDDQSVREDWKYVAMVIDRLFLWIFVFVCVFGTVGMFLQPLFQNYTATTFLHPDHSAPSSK
Neuronal acetylcholine receptor; alpha3/beta4 (Homo sapiens, UniProt P30926+P32297), sequence (P30926 whole entry): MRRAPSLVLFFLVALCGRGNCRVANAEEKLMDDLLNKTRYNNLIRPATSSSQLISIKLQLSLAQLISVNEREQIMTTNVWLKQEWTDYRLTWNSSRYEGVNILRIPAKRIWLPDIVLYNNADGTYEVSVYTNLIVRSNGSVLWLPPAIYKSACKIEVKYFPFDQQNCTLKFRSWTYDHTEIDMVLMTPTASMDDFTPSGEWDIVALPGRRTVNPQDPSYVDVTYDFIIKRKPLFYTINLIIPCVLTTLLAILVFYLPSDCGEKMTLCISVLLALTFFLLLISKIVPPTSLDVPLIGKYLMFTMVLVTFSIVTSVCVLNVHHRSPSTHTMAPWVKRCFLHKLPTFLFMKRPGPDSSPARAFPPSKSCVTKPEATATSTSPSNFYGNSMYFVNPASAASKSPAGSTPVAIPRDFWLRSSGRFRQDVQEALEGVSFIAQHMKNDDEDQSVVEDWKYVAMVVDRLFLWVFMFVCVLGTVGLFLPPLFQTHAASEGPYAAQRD
Neuronal acetylcholine receptor; alpha3/beta4 (Homo sapiens, UniProt P30926+P32297), sequence (P32297 whole entry): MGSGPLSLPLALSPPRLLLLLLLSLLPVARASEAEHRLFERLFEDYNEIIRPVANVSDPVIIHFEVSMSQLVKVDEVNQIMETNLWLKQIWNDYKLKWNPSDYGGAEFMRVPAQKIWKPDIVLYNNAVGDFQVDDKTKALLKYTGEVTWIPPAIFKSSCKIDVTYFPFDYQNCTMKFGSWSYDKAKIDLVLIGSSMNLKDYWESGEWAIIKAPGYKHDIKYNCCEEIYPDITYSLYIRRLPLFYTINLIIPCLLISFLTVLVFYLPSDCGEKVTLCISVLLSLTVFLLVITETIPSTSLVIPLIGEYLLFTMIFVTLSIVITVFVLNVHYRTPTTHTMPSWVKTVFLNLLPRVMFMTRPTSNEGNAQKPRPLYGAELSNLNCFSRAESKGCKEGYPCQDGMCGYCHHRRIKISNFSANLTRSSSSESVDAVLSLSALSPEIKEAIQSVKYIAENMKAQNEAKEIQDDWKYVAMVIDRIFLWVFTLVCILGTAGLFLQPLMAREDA
Neuronal acetylcholine receptor; alpha3/beta4 (Rattus norvegicus, UniProt P04757+P12392), sequence (P04757 whole entry): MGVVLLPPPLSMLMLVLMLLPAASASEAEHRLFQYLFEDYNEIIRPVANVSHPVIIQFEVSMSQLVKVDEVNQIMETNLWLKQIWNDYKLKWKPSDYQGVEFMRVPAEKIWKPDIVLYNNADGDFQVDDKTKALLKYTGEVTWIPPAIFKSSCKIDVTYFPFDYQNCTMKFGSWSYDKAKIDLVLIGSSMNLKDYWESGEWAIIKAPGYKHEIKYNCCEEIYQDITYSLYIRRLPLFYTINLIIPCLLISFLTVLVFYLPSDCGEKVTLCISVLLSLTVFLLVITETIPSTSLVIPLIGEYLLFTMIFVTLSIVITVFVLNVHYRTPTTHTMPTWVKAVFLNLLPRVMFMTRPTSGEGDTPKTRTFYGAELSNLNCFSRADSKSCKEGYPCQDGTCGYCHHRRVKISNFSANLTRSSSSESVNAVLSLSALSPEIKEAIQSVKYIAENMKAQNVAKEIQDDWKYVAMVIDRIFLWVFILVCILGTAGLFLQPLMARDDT
Neuronal acetylcholine receptor; alpha3/beta4 (Rattus norvegicus, UniProt P04757+P12392), sequence (P12392 whole entry): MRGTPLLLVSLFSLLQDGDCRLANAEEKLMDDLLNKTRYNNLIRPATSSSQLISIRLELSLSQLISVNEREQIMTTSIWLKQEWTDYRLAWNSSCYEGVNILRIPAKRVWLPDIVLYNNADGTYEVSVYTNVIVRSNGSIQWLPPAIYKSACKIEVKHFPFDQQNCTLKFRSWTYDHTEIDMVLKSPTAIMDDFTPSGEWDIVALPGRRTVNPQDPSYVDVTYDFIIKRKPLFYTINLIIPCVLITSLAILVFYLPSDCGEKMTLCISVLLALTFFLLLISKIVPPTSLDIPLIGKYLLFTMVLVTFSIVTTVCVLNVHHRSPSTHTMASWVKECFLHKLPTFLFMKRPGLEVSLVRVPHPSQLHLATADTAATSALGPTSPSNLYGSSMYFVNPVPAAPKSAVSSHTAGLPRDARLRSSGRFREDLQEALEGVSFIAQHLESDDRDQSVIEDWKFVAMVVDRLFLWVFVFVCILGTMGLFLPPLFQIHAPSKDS

SMILES: CN1CCC[C@H]1[C@@H]1COc2ccc(Br)cc2O1
- pKi [1]: 5.09
- pKi [2]: 4.66

SMILES: CN1CCC[C@H]1[C@@H]1COc2ccc(CO)cc2O1
- pKi [1]: 4.29
- pKi [2]: 4.22

SMILES: Oc1ccc2c(c1)O[C@H]([C@H]1CCCN1)CO2
- pKi [1]: 5.89
- pKi [2]: 5.52

SMILES: CC(=O)c1ccc2c(c1)O[C@H]([C@@H]1CCCN1C)CO2 (racemic)
- pKi [1]: 4.01
- pKi [2]: 3.96

SMILES: Oc1ccc2c(c1)O[C@H]([C@@H]1CCCN1)CO2
- pKi [1]: 5.05
- pKi [2]: 4.48

SMILES: COc1ccc2c(c1)O[C@@H]([C@@H]1CCCN1C)CO2
- pKi [1]: 5.38
- pKi [2]: 4.59

SMILES: Oc1ccc2c(c1)O[C@@H]([C@@H]1CCCN1)CO2
- pKi [1]: 5.92
- pKi [2]: 4.28

SMILES: CN1CCC[C@@H]1[C@@H]1COc2ccc(O)cc2O1
- pKi [1]: 5.52
- pKi [2]: 5.89

SMILES: CN1CCC[C@H]1[C@@H]1COc2ccc(-c3ccccc3)cc2O1
- pKi [1]: 4.46
- pKi [2]: 4.44

SMILES: CN1CCC[C@H]1[C@H]1COc2ccc(Br)cc2O1
- pKd [1]: 10.44
- pKi [1]: 5.52
- pKd [2]: 9.52
- pKi [2]: 4.66

SMILES: CN1CCC[C@H]1[C@H]1COc2ccc(-c3ccccc3)cc2O1
- pKi [1]: 5.51
- pKi [2]: 4.29

SMILES: CC(=O)c1ccc2c(c1)O[C@@H]([C@@H]1CCCN1C)CO2
- pKi [1]: 4.93
- pKi [2]: 4.52

SMILES: CN1CCC[C@@H]1[C@H]1COc2ccc(O)cc2O1
- pKi [1]: 5.46
- pKi [2]: 5.35

SMILES: Oc1ccc2c(c1)O[C@@H]([C@H]1CCCN1)CO2
- pKi [1]: 4.74
- pKi [2]: 4.46

SMILES: CN1CCC[C@H]1[C@H]1COc2ccc(CO)cc2O1
- pKi [1]: 5.02
- pKi [2]: 4.92

SMILES: CC(C)Oc1ccc2c(c1)O[C@@H]([C@@H]1CCCN1C)CO2
- pKi [1]: 5.49
- pKi [2]: 4.37

SMILES: CC(C)Oc1ccc2c(c1)O[C@H]([C@@H]1CCCN1C)CO2
- pKi [1]: 5.03
- pKi [2]: 5.21

SMILES: COc1ccc2c(c1)O[C@H]([C@@H]1CCCN1C)CO2
- pKi [1]: 4.77
- pKi [2]: 4.49

SMILES: CN1CCC[C@H]1[C@@H]1COc2ccc(O)cc2O1
- pKi [1]: 7.92
- pKi [2]: 6.37
- pKi [3]: 6.51
- Ratio Ki (HEK293): 26
- pEC50 [4]: 4.75
- Ratio Ki (Rattus norvegicus): 35
- pEC50 [5]: 7.09
- Efficacy [6]: 51%
- Activity [7]: inactive

SMILES: Cc1ccc2c(c1)O[C@H]([C@@H]1CCCN1C)CO2
- pKi [1]: 4.38
- pKi [2]: 3.90

SMILES: CN1CCC[C@H]1[C@H]1COc2ccc(O)cc2O1
- pKi [1]: 6.38
- pKi [2]: 4.70
- Ratio Ki (Rattus norvegicus): 47

SMILES: c1cnc2cc3c(cc2n1)[C@@H]1CNC[C@H]3C1 [VARENICLINE]
- pEC50 [8]: 7.34
- Efficacy [9]: 49%
- Efficacy [10]: 49%

SMILES: Cc1ccc2c(c1)O[C@@H]([C@@H]1CCCN1C)CO2
- pKi [1]: 5.24
- pKi [2]: 4.19
